Series [1] deals with Mu-type opioid receptor (Homo sapiens) (UniProt P35372). The series can be described thus: Displacement of [3H]-diprenorphine from human mu-opiod receptor expressed in CHO cells at 1 uM after 150 mins by liquid scintillation counting analysis. The format is cell-based. On the technique in general: Loss of bound radioactivity is the signal in a displacement assay; it reports binding, not function.

In series [2] the test system is Mus musculus. The format is toxicity, organism-based, Kun Ming. The following applies: in vivo, po, 160 mg/kg.
Series [3] relates to Rattus norvegicus. In words: Antiallodynic activity in po dosed Sprague-Dawley rat chronic constriction injury-induced neuropathic pain model assessed as inhibition of thermal hypersensitivity administered as bid on day 15th and 18th post surgery by plantar test. The series is classed as functional. In short, it runs like this:
(§1)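 CCI or sham SD rats, 10 per group, dosed orally in 0.5% methylcellulose (10 mL/kg) twice daily on days 15–18. Tested after the first dose on day 15 and the last dose on day 18. Plantar test: after 30 min acclimation on a glass floor, radiant heat was applied under the hind paw and withdrawal latency recorded. 30 s cutoff; mean of four samplings.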

Series [4] can be described thus: AUC (0 to infinity) in Sprague-Dawley rat at 80 mg/kg, po administered through gavage by LC-MS/MS analysis. As to conditions: in vivo. On the set-up: dose 80 mg/kg, route oral, time infinity. The series is classed as ADME, organism-based. Summed up:
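Oral gavage to rats (n = 3/group), 80 mg/kg as suspension in 0.5% methylcellulose. Blood drawn serially from lateral tail vein into heparinized tubes at 30 min and 1, 2, 3, 4, 5, 6, 8 and 24 h. Plasma obtained by centrifugation, acetonitrile protein precipitation, LC/MS quantification.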

A short description of series [5]: Oral bioavailability in Sprague-Dawley rat at 80 mg/kg administered through gavage by LC-MS/MS analysis. The format is ADME, organism-based. As to conditions: in vivo. Summed up: (§2)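 SD rats, n = 3/group. Dosing was either 5 mg/kg iv via tail vein in saline or 80 mg/kg by oral gavage as a suspension in 0.5% methylcellulose. Serial tail-vein blood was drawn into heparinized tubes at 0.5, 1, 2, 3, 4, 5, 6, 8 and 24 h. Plasma was separated, proteins precipitated with acetonitrile, and samples analysed by LC/MS.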

Series [6] is described as follows: Half life in Sprague-Dawley rat at 5 mg/kg, iv by LC-MS/MS analysis. The format is ADME, organism-based. As to conditions: in vivo. Summed up:
as §2

Series [7] deals with Cannabinoid receptor 2 (Homo sapiens) (UniProt P34972). The series can be described thus: Displacement of [3H]-CP-55940 from human CB2 receptor expressed in HEK cells at 1 uM after 90 mins by liquid scintillation counting analysis. As to conditions: HEK293. The series is classed as cell-based.
Chain of Cannabinoid receptor 2 (Homo sapiens) (P34972 whole entry): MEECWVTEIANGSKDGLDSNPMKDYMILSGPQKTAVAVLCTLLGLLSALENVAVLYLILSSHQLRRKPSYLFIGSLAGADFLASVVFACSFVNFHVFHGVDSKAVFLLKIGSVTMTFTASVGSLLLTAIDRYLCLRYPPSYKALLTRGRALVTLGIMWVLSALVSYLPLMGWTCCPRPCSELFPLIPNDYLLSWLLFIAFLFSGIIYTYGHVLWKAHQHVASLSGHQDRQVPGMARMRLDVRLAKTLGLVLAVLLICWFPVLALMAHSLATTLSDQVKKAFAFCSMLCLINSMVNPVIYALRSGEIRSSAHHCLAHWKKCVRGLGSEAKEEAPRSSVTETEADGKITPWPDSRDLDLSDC
Series [8] in a line: Displacement of [3H]-DTG from Sigma2 receptor in Dunkin Hartley guinea pig brain membrane after 120 mins by liquid scintillation counting analysis in presence of sigma1 blocker (+)-SKF-10047. On the set-up: species or system Cavia porcellus. In short, it runs like this:
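Guinea pig brain P2 membranes incubated with 3 nM [³H]-DTG plus 400 nM (+)-SKF-10047 to block σ1 sites, Tris-HCl pH 8.0, 25 °C for 120 min; nonspecific binding with DTG. Filtration on PEI-presoaked GF/B filters, scintillation counting. […] At least three experiments.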

Series [9] relates to Rattus norvegicus. The series can be described thus: Antiallodynic activity in po dosed Sprague-Dawley rat chronic constriction injury-induced neuropathic pain model assessed as inhibition of thermal hypersensitivity administered as single dose on day 15th post surgery by plantar test. The format is functional. Summed up: as §1
Series [10] in a line: Cmax in Sprague-Dawley rat at 80 mg/kg, po administered through gavage by LC-MS/MS analysis. The format is ADME, organism-based. Further details: dose 80 mg/kg, route oral. The following applies: in vivo. Summed up:
as §2

For series [11], the system named is Mus musculus. The series is classed as toxicity, organism-based, Kun Ming. As to conditions: in vivo, po, 80 mg/kg.
In series [12] the target is T1, 5-hydroxytryptamine receptor 1A (Rattus norvegicus) (UniProt P19327).
T1 sequence (whole entry): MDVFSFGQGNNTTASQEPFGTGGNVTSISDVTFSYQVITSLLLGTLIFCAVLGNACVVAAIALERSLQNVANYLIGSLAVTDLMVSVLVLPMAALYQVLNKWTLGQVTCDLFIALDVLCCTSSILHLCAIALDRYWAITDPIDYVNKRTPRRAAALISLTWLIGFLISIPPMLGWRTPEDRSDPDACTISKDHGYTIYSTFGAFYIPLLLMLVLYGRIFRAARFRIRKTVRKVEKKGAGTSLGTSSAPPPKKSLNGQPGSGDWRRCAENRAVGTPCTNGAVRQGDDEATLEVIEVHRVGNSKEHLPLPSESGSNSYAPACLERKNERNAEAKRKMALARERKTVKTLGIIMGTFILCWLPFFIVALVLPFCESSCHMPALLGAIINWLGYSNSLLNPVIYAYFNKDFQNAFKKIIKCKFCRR
The series can be described thus: Displacement of [3H]-8-OH-DPAT from 5HT1A receptor in rat cerebral cortex at 1 uM after 30 mins by liquid scintillation counting analysis. The format is tissue-based.

Series [13] is described as follows: Acute toxicity in po dosed Kun Ming mouse assessed as mortality after 24 hrs. The format is organism-based. As to conditions: in vivo. Summed up:
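Mice, 10 per group, given a single oral dose (10 mL/kg) of 0.5% methylcellulose vehicle or test compound at 200, 500, 1000, 1500 or 2000 mg/kg. Survivors were counted 24 h after dosing and percent mortality per group was calculated. LD50 was derived by statistical analysis.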

The subject of series [14] is Rattus norvegicus. The series can be described thus: Antiallodynic activity in po dosed Sprague-Dawley rat chronic constriction injury-induced neuropathic pain model assessed as inhibition of mechanical allodynia administered as bid on day 15th and 18th post surgery by Von frey test. The format is functional. Summed up: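 Sciatic nerve CCI in SD rats (Bennett–Xie) under 5% chloral hydrate: four loose 4-0 silk ligatures on the right sciatic nerve, about 1 cm proximal to the trifurcation. Oral dosing in 0.5% methylcellulose (10 mL/kg), twice daily on days 15–18. Testing followed the first dose on day 15 and the last dose on day 18. Mechanical withdrawal threshold by von Frey up–down method, four samplings averaged. 10 rats/group.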

Series [15] deals with Mus musculus. The series can be described thus: Antinociceptive activity in Kun Ming mouse assessed as paw licking time in delayed pain response phase at 80 mg/kg, ig administered 15 mins prior to formalin challenge measured after 15 to 45 mins post formalin dosing. The format is functional. Summed up:
(§3)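 Mice received 20 μL of 2.5% formalin (0.92% formaldehyde) in the dorsal right hind paw. Time spent licking or biting the paw was scored at 0–5 min (phase I) and 15–45 min (phase II), with a mirror behind the glass cylinder. Vehicle was 30% PEG 400 at 10 mL/kg, given 15 min before formalin. n = 10–12 per group. % antinociception = (LT_V − LT_D)/LT_V × 100.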

Series [16] deals with Glutamate NMDA receptor (Rattus norvegicus) (UniProt P35439+Q00959+Q00960+Q00961+Q62645+Q8VHN2+Q9R1M7). In words: Displacement of [3H]-glycine from NMDA receptor in rat hippocampal membrane at 1 uM after 30 mins by liquid scintillation counting analysis. The series is classed as cell membranes. As to conditions: Hippocampus.
A short description of series [17]: Half life in Sprague-Dawley rat at 80 mg/kg, po administered through gavage by LC-MS/MS analysis. The format is ADME, organism-based. The following applies: in vivo. In short, it runs like this:
as §2

For series [18], the system named is Mus musculus. The series can be described thus: Toxicity in Kun Ming mouse assessed as impair in motor coordination at 40 to 160 mg/kg, ig measured after 30 to 120 mins by rotarod test. The format is organism-based. As to conditions: in vivo, po. Summed up: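 Mice were pre-trained; any that could not stay 300 s on the rod at 10 rpm were excluded. Latency to fall from the rod rotating at 10 rpm was recorded 30, 60, 90 and 120 min after intragastric dosing. 8–10 mice per group.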
(In the rotarod test animals must keep their balance on a rotating rod.)

Series [19] addresses 5-hydroxytryptamine receptor 2A (Rattus norvegicus) (UniProt P14842). The series can be described thus: Displacement of [3H]-ketanserin from 5HT2A receptor in rat cerebral cortex at 1 uM after 15 mins by liquid scintillation counting analysis. The series is classed as tissue-based.
For series [20], the system named is Mus musculus. In words: Antinociceptive activity in Kun Ming mouse assessed as paw biting time in delayed pain response phase at 80 mg/kg, ig administered 15 mins prior to formalin challenge measured after 15 to 45 mins post formalin dosing. The series is classed as functional. In short, it runs like this: as §3

Results on 1 molecule are retold here after ChEMBL document CHEMBL3804799, “Synthesis and Biological Evaluation of Novel σ1 Receptor Ligands for Treating Neuropathic Pain: 6-Hydroxypyridazinones” (J Med Chem, 2016).

Usually inhibition stands for the relative decrease from the control value, in per cent. By ED50 is commonly meant the midpoint of the dose-response relation. As usually defined, the AUC(0-inf) is total exposure, with the tail of the curve extrapolated. The bioavailability is the share of a dose that reaches the circulation, judged against a reference dose that is usually intravenous. Higher therefore signals good availability. As a reminder, the half-life is how long it takes for the measured level to halve. Usually Ki stands for the dissociation constant of the complex between target and ligand, obtained from inhibition or displacement. The Cmax is the maximum level reached in the sampled fluid or tissue. The term LD50 denotes the dose at which mortality reaches 50%.

The structures appear in SMILES notation. Where only a bound is given, the exact number is not on record here.

Chain of 5-hydroxytryptamine receptor 2A (Rattus norvegicus) (P14842 whole entry): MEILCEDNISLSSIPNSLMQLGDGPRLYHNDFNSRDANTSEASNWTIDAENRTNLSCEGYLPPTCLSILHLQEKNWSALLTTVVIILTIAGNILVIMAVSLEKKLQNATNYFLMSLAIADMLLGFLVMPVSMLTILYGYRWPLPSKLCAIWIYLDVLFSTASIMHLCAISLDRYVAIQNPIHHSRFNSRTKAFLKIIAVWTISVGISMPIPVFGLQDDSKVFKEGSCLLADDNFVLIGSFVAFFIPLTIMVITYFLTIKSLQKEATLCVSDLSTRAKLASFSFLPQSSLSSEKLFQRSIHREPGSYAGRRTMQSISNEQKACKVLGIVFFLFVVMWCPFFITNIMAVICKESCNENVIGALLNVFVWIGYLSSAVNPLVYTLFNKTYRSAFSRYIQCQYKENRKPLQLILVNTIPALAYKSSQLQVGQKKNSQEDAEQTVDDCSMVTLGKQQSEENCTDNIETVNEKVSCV
Chain of Mu-type opioid receptor (Homo sapiens) (P35372 whole entry): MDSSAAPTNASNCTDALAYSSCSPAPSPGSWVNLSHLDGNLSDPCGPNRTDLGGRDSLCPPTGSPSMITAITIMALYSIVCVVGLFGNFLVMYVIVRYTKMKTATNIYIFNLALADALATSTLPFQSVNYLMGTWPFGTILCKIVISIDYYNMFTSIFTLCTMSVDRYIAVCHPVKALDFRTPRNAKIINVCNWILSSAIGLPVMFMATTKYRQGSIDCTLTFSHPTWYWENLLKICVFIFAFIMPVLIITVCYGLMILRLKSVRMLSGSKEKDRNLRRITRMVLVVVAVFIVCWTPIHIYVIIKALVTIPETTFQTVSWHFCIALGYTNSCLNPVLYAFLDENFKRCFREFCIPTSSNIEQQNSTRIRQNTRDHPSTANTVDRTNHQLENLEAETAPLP

For the molecule `O=c1ccc(OCCCN2CCCCC2)nn1-c1ccc(Cl)c(Cl)c1`, the inhibition in series [1], in series [7], in series [12], in series [16] and in series [19] was less than 50% each time. In addition, the Activity in series [2] is given as 16458.3 mm; in series [11], 18282.4 mm; in series [18] it was “Non-toxic”. The results for the ED50 in series [3], in [9] and in [14] were 16.9 mg/kg, 18.6 mg/kg and 40.3 mg/kg, respectively. Besides, in series [4], the total exposure AUC(0-inf) came out at 13400 ng·h/mL. Moreover, the bioavailability in [5] came to 87.5%. The figures for the half-life in series [6] and in series [17] were 1.39 h and 2.88 h, respectively. Further, the Ki in [8] stood at 1.91 µM. This molecule also displayed a Cmax in series [10] of 2920 ng/mL. For the same molecule, the LD50 at 24 h in series [13] is more than 2000 mg/kg. Further, the Time in [15] worked out at 45.88 s; in [20] it was 41.16 s.
